Measurements reported in article PMC2646813 (Journal of biomolecular screening, 2008).
Structures can show the parent of a compound that is named as a salt. Where two headings read alike, the source gives them in different places.

What was measured:
PPARαΔAB [1] = molecular target: T1, PPARαΔAB (Mus musculus, UniProt P23204); assay type: binding, murine
T1 sequence (P23204 101-468 limits assumed): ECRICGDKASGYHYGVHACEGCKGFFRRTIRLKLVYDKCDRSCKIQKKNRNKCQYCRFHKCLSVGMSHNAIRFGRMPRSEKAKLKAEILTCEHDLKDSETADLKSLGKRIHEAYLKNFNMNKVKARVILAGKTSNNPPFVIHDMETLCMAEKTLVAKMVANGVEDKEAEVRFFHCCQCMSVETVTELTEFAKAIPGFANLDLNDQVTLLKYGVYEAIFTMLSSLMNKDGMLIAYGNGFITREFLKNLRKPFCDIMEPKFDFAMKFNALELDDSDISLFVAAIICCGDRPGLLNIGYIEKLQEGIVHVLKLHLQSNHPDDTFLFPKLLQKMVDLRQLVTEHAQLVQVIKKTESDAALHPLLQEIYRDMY
How it was run: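 Intrinsic aromatic fluorescence quenching. 0.1 μM murine PPARαΔAB in 20 mM glucose in PBS titrated with test compound. Excitation 280 nm, emission 300–380 nm. Corrected for buffer, compound fluorescence and solvent. Kd calculated from maximal intensities, with double-reciprocal plots. Mean ± SEM, n = 3–4.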

PPARα = molecular target: T2, PPARα (Mus musculus, UniProt P23204); experiment: Transactivation assay, acyl-CoA oxidase reporter; assay type: cell-based; conditions: for Increase of PPARα transactivation (percentage change from no-compound control): basal, absence of glucose (Fig. 2C open bars); for Effect on clofibrate-induced PPARα transactivation: absence of glucose (Fig. 2D open bars)
T2 sequence (P23204 1-468): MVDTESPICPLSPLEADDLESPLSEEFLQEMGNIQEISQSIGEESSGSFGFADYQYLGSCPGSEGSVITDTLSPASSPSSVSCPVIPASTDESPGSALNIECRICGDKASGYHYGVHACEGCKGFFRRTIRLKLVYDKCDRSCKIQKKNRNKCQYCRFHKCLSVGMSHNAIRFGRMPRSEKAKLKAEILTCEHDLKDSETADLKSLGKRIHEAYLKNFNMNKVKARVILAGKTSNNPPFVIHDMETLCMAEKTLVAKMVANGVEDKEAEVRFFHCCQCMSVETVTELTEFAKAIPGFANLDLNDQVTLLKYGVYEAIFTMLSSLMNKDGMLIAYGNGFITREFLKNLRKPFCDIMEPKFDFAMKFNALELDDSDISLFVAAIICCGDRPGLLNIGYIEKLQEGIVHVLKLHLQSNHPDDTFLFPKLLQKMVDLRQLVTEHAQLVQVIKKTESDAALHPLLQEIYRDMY
How it was run: (§1)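 COS-7 cells in 24-well plates transfected with 0.4 μg full-length pSG5-PPARα, alone or with pSG5-mRXRα; 0.4 μg PPRE3-TK-LUC reporter; 0.04 μg pRL-CMV. Then serum-free, glucose-free DMEM for 2 h. Compound (10 μM) added at 0 or 20 mM glucose, ±10 μM clofibrate, for 24 h. Firefly luciferase normalized to Renilla. Results given as percentage of clofibrate-induced PPARα activity, or percentage change from no-compound control; mean ± SEM, n = 3.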

PPARαΔAB [2] = molecular target: T1, PPARαΔAB; experiment: Primary drug-screening assay: restoration of BODIPY-C16-CoA; assay type: binding, murine; conditions: 20 mM glucose; for Recovery (ability to restore acyl-CoA binding): compound 1.25 μM, 10 nM BODIPY-C16-CoA, 200 nM PPARαΔAB
PPARα-RXRα heterodimers = molecular target: T3, PPARα-RXRα heterodimers (Mus musculus, UniProt P23204); experiment: Transactivation assay, acyl-CoA oxidase reporter; assay type: cell-based
T3 sequence (P23204 1-468): T2 sequence (P23204 1-468)
T3 sequence (P28700 1-467 partner): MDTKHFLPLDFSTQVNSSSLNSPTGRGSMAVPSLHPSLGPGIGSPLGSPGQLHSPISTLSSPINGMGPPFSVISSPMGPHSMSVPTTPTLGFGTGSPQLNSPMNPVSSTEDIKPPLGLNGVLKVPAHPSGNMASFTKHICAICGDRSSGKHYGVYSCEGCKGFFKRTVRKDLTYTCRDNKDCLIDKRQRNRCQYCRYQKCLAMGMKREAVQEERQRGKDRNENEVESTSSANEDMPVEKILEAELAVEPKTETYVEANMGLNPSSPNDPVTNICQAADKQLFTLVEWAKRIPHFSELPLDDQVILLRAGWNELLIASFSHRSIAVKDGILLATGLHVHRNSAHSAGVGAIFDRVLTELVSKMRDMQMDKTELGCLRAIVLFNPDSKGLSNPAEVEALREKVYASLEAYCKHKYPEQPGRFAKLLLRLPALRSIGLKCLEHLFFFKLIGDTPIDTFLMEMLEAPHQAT
How it was run: as §1

PPARαΔAB [3] = molecular target: T1, PPARαΔAB; experiment: PPARα binding assays to BODIPY-C16 fatty acid or fatty acyl-CoA; set-up: species or system murine; conditions: high glucose (20 mM)
How it was run: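 50 nM BODIPY-C16 or BODIPY-C16-CoA prebound to 100 nM murine PPARαΔAB, then titrated with glucose. Excitation 460 nm, emission 490–540 nm. Background-corrected maximal intensities expressed as percentage change in binding versus the no-glucose control.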

PPARαΔAB [4] = molecular target: T1, PPARαΔAB; experiment: Circular dichroism, PPARα secondary structure; set-up: species or system murine; conditions: 20 mM glucose, 0.8 μM PPARαΔAB; mean ± SEM (n = 4)
How it was run: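 Murine PPARαΔAB (N-terminal truncation), expressed in E. coli BL21(DE3)pLysS and purified, at 0.8 μM with 0 or 20 mM glucose. Ten CD scans averaged per spectrum. Secondary structure fractions estimated by SELCON3, CDSSTR and CONTIN/LL. Mean ± SEM, n = 4; Student's t-test.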

[5] = read-out: Kd (binding affinity of PPARα for each compound), 0.1 μM PPARαΔAB in 20 mM glucose in PBS, mean ± SEM (n = 3–4)
[6] = compound 10 μM, 10 μM clofibrate, 20 mM glucose (Fig. 2F)
[7] = compound 10 μM, 10 μM clofibrate

| SMILES | Recovery (ability to restore acyl-CoA binding) (PPARαΔAB [2]) | Kd (PPARαΔAB [1]) | Effect on clofibrate-induced PPARα-RXRα activity (PPARα-RXRα heterodimers; [6]) | other results |
| --- | --- | --- | --- | --- |
| CC(=O)N[C@@H]1[C@@H](O)[C@H](O)[C@@H](CO)O[C@@H]1O [Acetylglucosamine] | 63.8% | – | – | Kd (PPARαΔAB [1]; [5]): 33.3 ± 3 nM; Increase of PPARα transactivation (percentage change from no-compound control) (PPARα; compound 10 μM): ≥ 50% |
| CCCC1O[C@@H]2C[C@H]3[C@@H]4CCC5=CC(=O)C=C[C@]5(C)[C@H]4[C@@H](O)C[C@]3(C)[C@]2(C(=O)CO)O1 (stereo partly drawn) [Budesonide] | 82.0% | 26.3 ± 3.2 nM | significantly decreased | – |
| CCOC(=O)[C@H](CCc1ccccc1)N[C@@H](C)C(=O)N1CCC[C@H]1C(=O)O [Enalapril maleate] | 64.7% | 26.3 ± 2.8 nM | – | – |
| CC(=O)O[C@@H]1C[C@H]2C(C)(C)C(=O)C=C[C@]2(C)[C@H]2CC[C@@]3(C)[C@H](c4ccoc4)OC(=O)[C@H]4O[C@]43[C@@]21C [Gedunin] | 62.3% | 21.9 ± 1.8 nM | significantly decreased | Effect on clofibrate-induced PPARα-RXRα activity (PPARα-RXRα heterodimers; compound 10 μM, 10 μM clofibrate, absence of glucose (Fig. 2F)): significantly affected activity; Effect on basal PPARα-RXRα heterodimer activity (PPARα-RXRα heterodimers; compound 10 μM, with or without glucose (Fig. 2E)): decreased activity; Effect on clofibrate-induced PPARα transactivation (PPARα; [7]): decreases; Effect on basal PPARα activity (PPARα; compound 10 μM, with or without glucose (Fig. 2C)): significantly reduced |
| CN1[C@@H]2CC[C@H]1C[C@@H](OC(=O)[C@H](CO)c1ccccc1)C2 [Hyoscyamine] | 86.4% | 14.8 ± 2.8 nM | – | – |
| NC(=O)c1cnccn1 [Pyrazinamide] | 68.6% | 28.4 ± 2.3 nM | significantly decreased | – |
| O=C1NS(=O)(=O)c2ccccc21 [Saccharin] | 81.3% | 22.5 ± 2 nM | – | Effect on clofibrate-induced PPARα transactivation (PPARα; [7]): significant increases |
| NC(=O)c1ccccc1O [Salicylamide] | 83.1% | 25.8 ± 6 nM | – | – |
| CN=C(N)NCCC[C@H](N)C(=O)O.Cl [Targinine hydrochloride, reference compound] | 67.5% | – | significantly decreased | Kd (PPARαΔAB [1]; [5]): 33.5 ± 3.5 nM; Increase of PPARα transactivation (percentage change from no-compound control) (PPARα; compound 10 μM): ≥ 50% |
| c1ccc(CC2=NCCN2)cc1 [Tolazoline hydrochloride] | 73.9% | 31.4 ± 3.6 nM | – | – |
| Cc1ccc(C(=O)c2ccc(CC(=O)O)n2C)cc1 [Tolmetin sodium, reference compound] | 97.1% | 35.1 ± 3.7 nM | significantly decreased | Increase of PPARα transactivation (percentage change from no-compound control) (PPARα; compound 10 μM): ≥ 50% |
| NCCCC(=O)O [g-aminobutyric acid] | 85.5% | – | – | Kd (PPARαΔAB [1]; [5]): 29.5 ± 4.1 nM |
| OC[C@H]1OC(O)[C@H](O)[C@@H](O)[C@@H]1O (stereo partly drawn) [glucose] | – | – | – | Increase of transactivation by glucose over clofibrate alone (PPARα-RXRα heterodimers; 10 μM clofibrate, 20 mM glucose, PPARα-RXRα heterodimers (Fig. 2B)): 3- to 4 fold; Effect of glucose on basal transactivation (PPARα-RXRα heterodimers; 20 mM glucose, no other ligand (Fig. 2A)): increased activity; Increase of transactivation by glucose over clofibrate alone (PPARα; 10 μM clofibrate, 20 mM glucose, PPARα alone (Fig. 2B)): 3- to 4 fold; Effect of glucose on basal transactivation (PPARα; 20 mM glucose, no other ligand, PPARα alone (Fig. 2A)): no significant effect; Decrease in BODIPY-C16-CoA fluorescence intensity (PPARαΔAB [2]; plate assay controls): ~ 30%; Effect of glucose on BODIPY-C16 (fatty acid) binding to PPARα (PPARαΔAB [3]; 50 nM BODIPY-C16, 100 nM PPARαΔAB (Fig. 1D)): not affected; Effect of glucose on BODIPY-C16-CoA binding to PPARα (PPARαΔAB [3]; 50 nM BODIPY-C16-CoA, 100 nM PPARαΔAB (Fig. 1C, 1D)): significantly decreased; Turns (PPARαΔAB [4]): 20.2 ± 0.7%; Unordered (PPARαΔAB [4]): 30.7 ± 0.8 %; α-Helices Distorted, Hd (PPARαΔAB [4]): 10.8 ± 0.3 %; α-Helices Regular, Hr (PPARαΔAB [4]): 14.3 ± 0.3 %; β-Sheets Distorted, Sd (PPARαΔAB [4]): 8.8 ± 0.5 %; β-Sheets Regular, Sr (PPARαΔAB [4]): 14.4 ± 1.2 % |
| COc1cccc(OC)c1C(=O)N[C@@H]1C(=O)N2[C@@H]1SC(C)(C)[C@@H]2C(=O)O [methicillin sodium] | – | – | – | Direct binding to PPARα (change of intrinsic fluorescence) (PPARαΔAB [1]; 20 mM glucose): no binding |
